Experiments:
[1] = biological target: T1, Androgen receptor (Homo sapiens, UniProt P10275); assay: Inhibition of androgen receptor in human LNCAP cells after 1 day by luciferase reporter gene assay; type: cell-based
T1 sequence (P10275 whole entry): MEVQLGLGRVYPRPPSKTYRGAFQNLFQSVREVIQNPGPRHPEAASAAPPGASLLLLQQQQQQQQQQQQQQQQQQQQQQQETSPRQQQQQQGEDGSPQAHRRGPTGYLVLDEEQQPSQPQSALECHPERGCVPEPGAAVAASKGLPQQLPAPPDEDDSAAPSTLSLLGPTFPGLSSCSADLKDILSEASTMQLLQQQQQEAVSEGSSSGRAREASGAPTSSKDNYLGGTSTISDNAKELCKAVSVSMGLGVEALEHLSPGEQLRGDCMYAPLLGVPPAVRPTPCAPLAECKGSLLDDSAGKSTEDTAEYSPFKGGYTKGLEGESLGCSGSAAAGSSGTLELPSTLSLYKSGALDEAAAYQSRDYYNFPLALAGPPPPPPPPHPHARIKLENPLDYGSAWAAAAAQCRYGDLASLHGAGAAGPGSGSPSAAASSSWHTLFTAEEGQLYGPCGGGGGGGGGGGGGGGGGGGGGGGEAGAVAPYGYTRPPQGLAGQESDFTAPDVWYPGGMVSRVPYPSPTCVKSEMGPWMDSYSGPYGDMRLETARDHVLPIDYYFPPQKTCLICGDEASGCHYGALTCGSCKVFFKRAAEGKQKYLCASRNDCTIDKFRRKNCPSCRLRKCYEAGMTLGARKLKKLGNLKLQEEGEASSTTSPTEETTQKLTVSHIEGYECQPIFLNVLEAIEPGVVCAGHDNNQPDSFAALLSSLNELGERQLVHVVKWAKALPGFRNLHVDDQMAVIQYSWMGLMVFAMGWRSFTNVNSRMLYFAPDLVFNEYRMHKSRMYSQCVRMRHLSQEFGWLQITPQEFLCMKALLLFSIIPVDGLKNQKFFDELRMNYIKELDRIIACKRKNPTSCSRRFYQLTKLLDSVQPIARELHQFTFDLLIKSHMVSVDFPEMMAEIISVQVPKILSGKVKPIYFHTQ

[2] = tested on: LNCaP; assay: Cytotoxicity against human LNCAP cells assessed as cell viability after 2 days by cell counting method; type: functional, cell-based; conditions: 48 h
Summary of the method: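 LNCap cells were grown in RPMI1640 with 10% FBS and penicillin/streptomycin at 37 °C in 5% CO2. They were seeded at 4 × 10³ cells/well, left 24 h, then exposed to compounds for 2 days. Viability was read by CCK-8 absorbance, in triplicate.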

[3] = AUC (0 to infinity) in Sprague-Dawley rat at 2.5 mg/kg, po; type: ADME, organism-based; parameters: time infinity, dose 2.5 mg/kg, route oral; conditions: plasma
Summary of the method: (§1)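 Male Sprague-Dawley rats, n = 3 per route, were given 2.5 mg/kg by either intravenous or oral dosing. Plasma concentration–time profiles were followed, and PK parameters were derived from them, with AUC taken over 0–72 h and also to infinity.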

[4] = Mean residence time in Sprague-Dawley rat at 2.5 mg/kg, iv; type: ADME, organism-based; parameters: dose 2.5 mg/kg, route intravenous; conditions: in vivo; summary of the method: as §1
[5] = AUC (0 to 72 hrs) in Sprague-Dawley rat at 2.5 mg/kg, iv; type: ADME, organism-based; parameters: time < 72 hr, dose 2.5 mg/kg, route intravenous; conditions: plasma; summary of the method: as §1
[6] = AUC (0 to infinity) in Sprague-Dawley rat at 2.5 mg/kg, iv; type: ADME, organism-based; parameters: time infinity, dose 2.5 mg/kg, route intravenous; conditions: plasma; summary of the method: as §1
[7] = Elimination half life in Sprague-Dawley rat at 2.5 mg/kg, iv; type: ADME, organism-based; parameters: dose 2.5 mg/kg, route intravenous; conditions: in vivo, read-out: beta t1/2 (converted); summary of the method: as §1
[8] = AUC (0 to 72 hrs) in Sprague-Dawley rat at 2.5 mg/kg, po; type: ADME, organism-based; parameters: time < 72 hr, dose 2.5 mg/kg, route oral; conditions: plasma; summary of the method: as §1
[9] = Elimination half life in Sprague-Dawley rat at 2.5 mg/kg, po; type: ADME, organism-based; parameters: dose 2.5 mg/kg, route oral; conditions: in vivo, read-out: beta t1/2 (converted); summary of the method: as §1
[10] = Mean residence time in Sprague-Dawley rat at 2.5 mg/kg, po; type: ADME, organism-based; parameters: dose 2.5 mg/kg, route oral; conditions: in vivo; summary of the method: as §1
[11] = Blood clearance in Sprague-Dawley rat at 2.5 mg/kg, iv; type: ADME, organism-based; parameters: dose 2.5 mg/kg, route intravenous; summary of the method: as §1
[12] = Tmax in Sprague-Dawley rat at 2.5 mg/kg, po; type: ADME, organism-based; parameters: dose 2.5 mg/kg, route oral; conditions: in vivo; summary of the method: as §1
[13] = Octanol-water partition coefficient, log P of the compound by pH-metric method; type: physicochemical
[14] = biological target: CYP2D6 (Homo sapiens, UniProt P10635); assay: Inhibition of CYP2D6 (unknown origin) at 10 uM relative to control; type: ADME
Chain of CYP2D6 (P10635 whole entry): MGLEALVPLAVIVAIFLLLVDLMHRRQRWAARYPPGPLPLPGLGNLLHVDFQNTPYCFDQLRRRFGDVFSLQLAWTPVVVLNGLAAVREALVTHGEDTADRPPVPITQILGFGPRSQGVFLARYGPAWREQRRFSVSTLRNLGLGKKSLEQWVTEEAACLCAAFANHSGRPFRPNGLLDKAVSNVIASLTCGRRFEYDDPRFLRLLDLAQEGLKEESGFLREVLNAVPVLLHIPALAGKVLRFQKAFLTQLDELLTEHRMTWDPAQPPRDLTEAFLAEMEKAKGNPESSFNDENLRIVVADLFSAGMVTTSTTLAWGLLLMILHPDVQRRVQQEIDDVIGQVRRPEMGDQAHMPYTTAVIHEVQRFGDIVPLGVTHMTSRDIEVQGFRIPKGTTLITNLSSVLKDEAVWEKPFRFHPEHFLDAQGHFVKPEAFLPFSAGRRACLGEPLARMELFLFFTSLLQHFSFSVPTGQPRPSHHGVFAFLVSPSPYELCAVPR

[15] = Volume of distribution at steady state in Sprague-Dawley rat at 2.5 mg/kg, iv; type: ADME, organism-based; parameters: dose 2.5 mg/kg, route intravenous; conditions: in vivo, read-out: Vdss; summary of the method: as §1
[16] = Oral bioavailability in Sprague-Dawley rat at 2.5 mg/kg; type: ADME, organism-based; conditions: in vivo; summary of the method: as §1
[17] = Permeability of the compound at pH 7.4 at 500 uM after 16 hrs by PAMPA; type: ADME; conditions: pH 7.4, 16 h
Summary of the method: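 PAMPA: the donor solution was diluted from a 1 mM DMSO stock into system buffer at pH 7.4. Lipid solution was applied to each filter membrane, and the receiver side held acceptor sink buffer. The plates were incubated 16 h at room temperature. Donor and receiver sides were analysed by UV spectrometry, and donor initial concentration was also measured.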

[18] = Cmax in Sprague-Dawley rat at 2.5 mg/kg, po; type: ADME, organism-based; parameters: dose 2.5 mg/kg, route oral; conditions: in vivo; summary of the method: as §1
[19] = Metabolic stability in rat liver microsomes assessed as compound remaining at […] after 1 hr; type: ADME, Microsome; conditions: read-out: Stability
[20] = biological target: CYP3A4 (Homo sapiens, UniProt P08684); assay: Inhibition of human recombinant CYP3A4 using dibenzylfluorescein as substrate at 10 uM preincubated for 20 mins prior to enzyme/substrate addition measured after 20 mins by fluorometric assay relative to control; type: ADME; conditions: recombinant CYP3A4, probe dibenzylfluorescein
Chain of CYP3A4 (P08684 whole entry): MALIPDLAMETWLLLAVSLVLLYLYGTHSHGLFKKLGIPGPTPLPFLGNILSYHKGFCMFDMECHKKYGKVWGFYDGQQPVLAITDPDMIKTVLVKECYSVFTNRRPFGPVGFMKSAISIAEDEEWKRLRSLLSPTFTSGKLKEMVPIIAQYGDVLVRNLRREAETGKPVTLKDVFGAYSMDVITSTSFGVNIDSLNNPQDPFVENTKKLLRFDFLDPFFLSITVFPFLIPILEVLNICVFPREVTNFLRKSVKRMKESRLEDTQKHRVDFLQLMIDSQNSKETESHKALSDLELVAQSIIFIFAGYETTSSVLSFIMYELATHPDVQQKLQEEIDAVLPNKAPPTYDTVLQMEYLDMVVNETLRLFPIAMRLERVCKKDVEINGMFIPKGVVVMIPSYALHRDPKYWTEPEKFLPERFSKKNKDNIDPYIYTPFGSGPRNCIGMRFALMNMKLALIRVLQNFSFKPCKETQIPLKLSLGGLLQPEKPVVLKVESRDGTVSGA
Summary of the method: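 Vivid fluorometric kit. Compounds were in acetonitrile, with an acetonitrile vehicle control. NADP-regenerating system (1.0 mM NADP+, 3.3 mM glucose-6-phosphate, 3.3 mM MgCl2, 0.4 U/mL G6PDH in 10 mM KPO4, pH 8.0) was preincubated with compound at 37 °C for 20 min. Then 0.5 pmol recombinant human CYP3A4 plus dibenzylfluorescein was added, 20 min, and the reaction was stopped. Background had enzyme/substrate added after the stop. Fluorescein read at ex 485/em 530 nm.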

CCS(=O)(=O)Nc1cccc(-c2cc(=O)n(-c3ccc(C#N)cc3)nc2C)c1
IC50 [1]: 6.26 µM
IC50 [2]: 39 µM

CCS(=O)(=O)Nc1cccc(-c2cc(=O)n(-c3ccc(Cl)c(Cl)c3)nc2C)c1
AUC(0-inf) [3]: 30500 ng·h/mL
MRT [4]: 26.9 h
AUC(0-t) at 72 h [5]: 27500 ng·h/mL
AUC(0-inf) [6]: 29800 ng·h/mL
half-life [7]: 19.2 h
AUC(0-t) at 72 h [8]: 26800 ng·h/mL
half-life [9]: 21.6 h
MRT [10]: 34.9 h
clearance [11]: 1.41 mL/min/kg
Tmax [12]: 10.3 h
IC50 [1]: 2.65 µM
IC50 [2]: 11.6 µM
logP [13]: 3.82
inhibition at 10 µM [14]: 0%
Vd [15]: 2.25 L/kg
bioavailability [16]: 102%
permeability [17]: permeable
Cmax [18]: 767 ng/mL
remaining at 1 h [19]: > 99%
inhibition at 20 min, 10 µM [20]: 6.7%

CCS(=O)(=O)Nc1cccc(-c2cc(=O)n(-c3cc(Cl)cc(Cl)c3)nc2C)c1
IC50 [1]: 13.2 µM
IC50 [2]: 22.9 µM

CCS(=O)(=O)Nc1cccc(-c2cc(=O)n(-c3ccc(F)c(Cl)c3)nc2C)c1
IC50 [1]: 5.07 µM
IC50 [2]: 26.7 µM

CCS(=O)(=O)Nc1cccc(-c2cc(=O)n(-c3ccc4ccccc4c3)nc2C)c1
IC50 [1]: 9.76 µM
IC50 [2]: 18.3 µM

CC(O)(CS(=O)(=O)c1ccc(F)cc1)C(=O)Nc1ccc(C#N)c(C(F)(F)F)c1 (centres undefined) [BICALUTAMIDE]
IC50 [2]: 23.8 µM

— ChEMBL document CHEMBL2396586, “Discovery of non-LBD inhibitor for androgen receptor by structure-guide design” (Bioorg Med Chem Lett, 2013)
